# Data from ChEMBL document CHEMBL1155909, “Discovery and stereoselective synthesis of the novel isochroman neurokinin-1 receptor antagonist 'CJ-17,493'” (Bioorg Med Chem, 2008).
# What was measured:
# [1] = biological target: Substance-P receptor (Homo sapiens, UniProt P25103); test: Displacement of [3H]SP from NK1 receptor in human IM9 cells
# [2] = system: Mustela putorius furo; test: Antiemetic activity against cisplatin-induced emesis in sc dosed ferrets; assay type: functional, organism-based
# How it was run: (§1)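 Ferrets were given the test compound sc 30 min before cisplatin (10 mg/kg, ip). Retching and vomiting/gagging episodes were counted against vehicle control. Groups were n = 4–5, data are mean ± SEM, and Student's t-test was used. Results are given as ED90 (mg/kg, sc) or as % inhibition at the stated dose.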
# [3] = biological target: T1, Cytochrome P450 2D6 (Homo sapiens, UniProt P10635); test: Binding affinity to human CYP2D6 using bufuralol as substrate; assay type: ADME
# T1 sequence (P10635 whole entry): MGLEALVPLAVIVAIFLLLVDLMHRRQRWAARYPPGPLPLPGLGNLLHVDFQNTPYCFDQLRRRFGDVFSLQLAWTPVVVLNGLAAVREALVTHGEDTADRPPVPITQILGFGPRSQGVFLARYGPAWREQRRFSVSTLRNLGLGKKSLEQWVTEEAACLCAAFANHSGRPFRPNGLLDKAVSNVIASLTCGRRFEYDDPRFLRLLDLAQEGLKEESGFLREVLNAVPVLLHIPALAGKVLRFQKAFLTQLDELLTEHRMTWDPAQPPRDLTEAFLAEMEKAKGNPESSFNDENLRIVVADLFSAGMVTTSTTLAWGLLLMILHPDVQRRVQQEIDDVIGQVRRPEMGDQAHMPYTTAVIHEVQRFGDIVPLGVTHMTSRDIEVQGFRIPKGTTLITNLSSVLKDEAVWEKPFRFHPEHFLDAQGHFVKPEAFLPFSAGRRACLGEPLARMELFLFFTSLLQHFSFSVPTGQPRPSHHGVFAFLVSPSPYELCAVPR
# [4] = biological target: T1, Cytochrome P450 2D6; test: (§2) Inhibition of human CYP2D6 at 5 uM; assay type: ADME; settings: 5 µM
# [5] = system: Liver microsomes; test: Metabolic stability in human liver microsome assessed as ratio of half life between CYP2D6-deficient microsome and CYP2D6-deficient microsome with addition of exogenous CYP2D6; assay type: ADME
# How it was run: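 Half-lives were measured in CYP2D6-deficient human liver microsomes with and without added exogenous CYP2D6. The value is the ratio of the half-life without CYP2D6 to the half-life with it.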
# [6] = system: Gerbillinae; test: Inhibition of [Sar9, Met(O2)11]SP-induced foot tapping in gerbil at 1 mg/kg, sc relative to CP-122721; settings: for inhibition (INH): dose 1 mg/kg, route subcutaneous; for % inhibition at 1 mg/kg: Gerbillinae, sc
# [7] = system: Gerbillinae; test: Inhibition of [Sar9, Met(O2)11]SP-induced foot tapping in sc dosed gerbil
# [8] = system: Mustela putorius furo; test: Antiemetic activity against cisplatin-induced emesis in ferrets at 0.3 mg/kg, sc; assay type: functional; settings: route subcutaneous
# How it was run: as §1
# [9] = system: Mustela putorius furo; test: Antiemetic activity against cisplatin-induced emesis in ferrets at 0.1 mg/kg, sc; assay type: functional; settings: route subcutaneous
# How it was run: as §1
# [10] = biological target: CYP2D6 (Homo sapiens, UniProt P10635); test: as §2; assay type: ADME
# CYP2D6, sequence (P10635 whole entry): as above
# [11] = system: Gerbillinae; test: Inhibition of [Sar9, Met(O2)11]SP-induced foot tapping in gerbil at 0.1 mg/kg, sc relative to CP-122721; settings: for inhibition (INH): dose 0.1 mg/kg, route subcutaneous; for % inhibition at 0.1 mg/kg: Gerbillinae, sc
# [12] = biological target: Substance-P receptor (Cavia porcellus) (UniProt P30547); test: Activity at NK1 receptor in po dosed guinea pig ureter assessed as capsaicin-induced plasma protein leakage; assay type: organism-based
# Substance-P receptor (Cavia porcellus), sequence (P30547 whole entry): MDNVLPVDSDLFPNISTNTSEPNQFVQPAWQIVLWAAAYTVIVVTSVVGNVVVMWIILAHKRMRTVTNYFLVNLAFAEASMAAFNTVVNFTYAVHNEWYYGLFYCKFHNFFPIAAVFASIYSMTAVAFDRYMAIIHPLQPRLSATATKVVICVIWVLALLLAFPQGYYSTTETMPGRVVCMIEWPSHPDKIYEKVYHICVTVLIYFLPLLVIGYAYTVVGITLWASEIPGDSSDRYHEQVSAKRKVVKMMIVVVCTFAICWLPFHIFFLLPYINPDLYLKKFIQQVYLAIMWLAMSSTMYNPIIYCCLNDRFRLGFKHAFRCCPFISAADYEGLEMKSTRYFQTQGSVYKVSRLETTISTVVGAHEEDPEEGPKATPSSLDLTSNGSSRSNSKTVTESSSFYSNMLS
# How it was run: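 Guinea pigs were dosed orally. Capsaicin (30 µM) was given ip and caused plasma protein leakage in the ureter, taken as activation of peripheral NK1 receptors. Inhibition was measured across doses, and the ED50 was derived in mg/kg, po.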
# [13] = system: Mustela putorius furo; test: Antiemetic activity against cisplatin-induced emesis in ferrets at 1 mg/kg, sc; assay type: functional; settings: route subcutaneous
# How it was run: as §1
# [14] = Mustela putorius, sc, read-out: ED90
# Substance-P receptor, sequence (P25103 whole entry): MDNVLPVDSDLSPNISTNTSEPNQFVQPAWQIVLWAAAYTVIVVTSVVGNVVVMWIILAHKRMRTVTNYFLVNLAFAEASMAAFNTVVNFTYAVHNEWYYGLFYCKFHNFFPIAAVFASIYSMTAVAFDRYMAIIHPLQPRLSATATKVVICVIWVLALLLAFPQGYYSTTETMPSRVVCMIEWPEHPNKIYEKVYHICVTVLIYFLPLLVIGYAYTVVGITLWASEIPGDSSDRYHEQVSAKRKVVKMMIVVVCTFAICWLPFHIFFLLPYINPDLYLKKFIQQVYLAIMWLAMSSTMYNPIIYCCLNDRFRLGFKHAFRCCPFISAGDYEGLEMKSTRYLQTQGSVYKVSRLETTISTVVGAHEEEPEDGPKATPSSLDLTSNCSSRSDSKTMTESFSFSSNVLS
Compound,IC50 [1],ED100 [2],Ki [3],inhibition (INH) [4],Ratio [5],inhibition (INH) [6],ED50 [7],inhibition at 5 µM [10],further results
COc1cc2c(cc1CN[C@H]1CCCN[C@H]1c1ccccc1)C(C)(C(F)(F)F)OC2 (mixture of isomers; 15),< 0.1 nM,0.3 mg/kg,660 nM,73%,2.1,77%,–,–,"ED90 [2, 14]: 0.05 mg/kg"
COc1ccc(C(F)C(F)(F)F)cc1CN[C@H]1CCCN[C@H]1c1ccccc1 (mixture of isomers),0.7 nM,–,–,–,1.83,–,0.16 mg/kg,46.6%,inhibition in vivo at 0.3 mg/kg [8]: 97%; inhibition in vivo at 0.1 mg/kg [9]: 97%
COc1ccc(CC(F)(F)F)cc1CN[C@H]1CCCN[C@H]1c1ccccc1,0.9 nM,0.1 mg/kg,70 nM,–,4.25,–,0.03 mg/kg,95.6%,ED90 [2]: < 0.1 mg/kg
COc1cc2c(cc1CN[C@H]1CCCN[C@H]1c1ccccc1)C(C)(C(F)(F)F)CCC2 (mixture of isomers; 22),0.34 nM,–,–,90%,–,87%,–,–,inhibition (INH) [11]: 26%
COc1ccc(C(C(F)(F)F)C(F)(F)F)cc1CN[C@H]1CCCN[C@H]1c1ccccc1,< 0.1 nM,0.9 mg/kg,2100 nM,–,2,–,0.33 mg/kg,43.1%,"ED90 [2, 14]: 0.48 mg/kg"
COc1cc2c(cc1CN[C@H]1CCCN[C@H]1c1ccccc1)[C@](C)(C(F)(F)F)OCC2,–,–,–,–,–,–,–,–,ED50 [12]: 0.005 mg/kg
COc1cc2c(cc1CN[C@H]1CCCN[C@H]1c1ccccc1)C(C)(C(F)(F)F)CCC2 (mixture of isomers; 19),0.21 nM,–,–,–,1.58,85%,–,–,inhibition (INH) [11]: 21%
COc1cc2c(cc1CN[C@H]1CCCN[C@H]1c1ccccc1)C(C(F)(F)F)CC2 (mixture of isomers; 10),0.9 nM,1 mg/kg,–,74.2%,–,–,0.11 mg/kg,–,"ED90 [2, 14]: 0.12 mg/kg; inhibition in vivo at 1 mg/kg [13]: 100%"
COc1cc2c(cc1CN[C@H]1CCCN[C@H]1c1ccccc1)C(C(F)(F)F)CC2 (mixture of isomers; 11),0.4 nM,–,520 nM,–,10.6,–,–,75.9%,% inhibition at 0.1 mg/kg [11]: 79%; % inhibition at 1 mg/kg [6]: 88%
COc1cc2c(cc1CN[C@H]1CCCN[C@H]1c1ccccc1)C(C)(C(F)(F)F)CCC2 (mixture of isomers; 20),< 0.1 nM,–,–,42%,–,65%,–,–,inhibition (INH) [11]: 0%
COc1ccc(C(C)(C)C(F)(F)F)cc1CN[C@H]1CCCN[C@H]1c1ccccc1,0.2 nM,1 mg/kg,1340 nM,–,1.16,–,0.12 mg/kg,54.8%,"ED90 [2, 14]: 0.21 mg/kg"
COc1cc2c(cc1CN[C@H]1CCCN[C@H]1c1ccccc1)C(C)(C(F)(F)F)CC2 (mixture of isomers),< 0.1 nM,–,–,–,–,–,–,–,% inhibition at 0.1 mg/kg [11]: 68%; % inhibition at 1 mg/kg [6]: 80%
COc1cc2c(cc1CN[C@H]1CCCN[C@H]1c1ccccc1)C(C)(C(F)(F)F)OC2 (mixture of isomers; 14),< 0.1 nM,–,–,41.8%,–,69%,–,–,inhibition (INH) [11]: 15%
COc1cc2c(cc1CN[C@H]1CCCN[C@H]1c1ccccc1)C(C(F)(F)F)CCC2 (mixture of isomers; 18),< 0.1 nM,–,–,–,–,–,–,85.4%,–
